Assay results reported in ChEMBL document CHEMBL1126705, “16 beta-([18F]fluoro)estrogens: systematic investigation of a new series of fluorine-18-labeled estrogens as potential imaging agents for estrogen-receptor-positive breast tumors” (J Med Chem, 1993).

Legend:
[1] = test system: Rattus norvegicus; assay: Tested in vivo for the biodistribution in rat uterus/muscle at 1 hour after intravenous dose of 120 microCi of the drug and 15 micro g of estradiol; type: ADME, organism-based, Muscle tissue
How it was run: (§1)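 Female Sprague-Dawley rats, 25 days old (~40–53 g), ether-anesthetized, given the 18F-labeled estrogen iv via femoral vein in 10% ethanol saline. […] Others were sacrificed by decapitation at 1 or 3 h. Blood and organs were excised, weighed and gamma counted as % injected dose/g, mean ± SD, typically n = 5 (4–6).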

[2] = test system: Rattus norvegicus; assay: Tested in vivo for the biodistribution in rat muscle at 1 hour after intravenous dose of 120 microCi of the drug and 15 ug of estradiol; type: ADME, organism-based, Muscle tissue
How it was run: (§2)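 Immature (25-day-old) female Sprague-Dawley rats, ether-anesthetized, given the fluorine-18-labeled estrogen by femoral vein injection in 10% ethanol saline. […] Other groups were killed by decapitation at 1 or 3 h. Blood and organs were weighed and gamma-counted. Data are % injected dose/g, mean ± SD, typically n = 5 per group.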

[3] = test system: Rattus norvegicus; assay: Tested in vivo for the biodistribution in rat liver at 1 hour after intravenous dose of 120 microCi of the drug and 15 u g of estradiol; type: ADME, organism-based; how it was run: as §2
[4] = test system: Rattus norvegicus; assay: Tested in vivo for the biodistribution in rat uterus at 1 hour after intravenous dose of 120 microCi of the drug and 15 micro g of estradiol; type: ADME, organism-based; how it was run: as §2
[5] = test system: Rattus norvegicus; assay: Tested in vivo for the biodistribution in rat uterus/blood after 3 hours following an intravenous dose of 120 microCi of drug in 10%ethanol saline; type: ADME, organism-based; how it was run: as §1
[6] = test system: Rattus norvegicus; assay: Tested in vivo for the biodistribution in rat muscle at 1 hour after intravenous dose of 120 microCi of drug in 10%ethanol saline; type: ADME, organism-based, Muscle tissue; how it was run: as §2
[7] = test system: Rattus norvegicus; assay: Tested in vivo for the biodistribution in rat uterus/muscle at 1 hour after intravenous dose of 120 microCi of drug in 10%ethanol saline; type: ADME, organism-based, Muscle tissue; how it was run: as §1
[8] = test system: Rattus norvegicus; assay: Tested in vivo for the biodistribution in rat ovaries at 1 hour after intravenous dose of 120 microCi of drug in 10%ethanol saline; type: ADME, organism-based, Female gonad; how it was run: as §2
[9] = test system: Rattus norvegicus; assay: Tested in vivo for the biodistribution in rat uterus at 1 hour after intravenous dose of 120 microCi of drug in 10%ethanol saline; type: ADME, organism-based; how it was run: as §2
[10] = Partition coefficient (logP); type: physicochemical; details: octanol/water
How it was run: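 Octanol/water log P estimated from log k'w measured by reversed-phase HPLC (Minick method) on a C8 silica column.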

[11] = test system: Rattus norvegicus; assay: Tested in vivo for the biodistribution in blood of female rat after 3 hours following an intravenous dose of 120 microCi of drug in 10%ethanol saline; type: ADME, organism-based
How it was run: (§3)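 Female Sprague-Dawley rats (25 days old, 40 g) under ether received 120 μCi of tracer iv (femoral vein; effective specific activity 1306 Ci/mmol) in 10% ethanol saline. They were decapitated at 1 h (n = 6) or 3 h (n = 5). Tissues were weighed and gamma-counted, reported as % injected dose/g, mean ± SD.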

[12] = biological target: T1, Estrogen receptor (Rattus norvegicus) (UniProt P06211+Q62986)
[13] = biological target: T2, Sex hormone-binding globulin (Homo sapiens) (UniProt P04278); assay: Relative binding affinity against sex steroid binding protein (SBP)
T2 sequence (whole entry): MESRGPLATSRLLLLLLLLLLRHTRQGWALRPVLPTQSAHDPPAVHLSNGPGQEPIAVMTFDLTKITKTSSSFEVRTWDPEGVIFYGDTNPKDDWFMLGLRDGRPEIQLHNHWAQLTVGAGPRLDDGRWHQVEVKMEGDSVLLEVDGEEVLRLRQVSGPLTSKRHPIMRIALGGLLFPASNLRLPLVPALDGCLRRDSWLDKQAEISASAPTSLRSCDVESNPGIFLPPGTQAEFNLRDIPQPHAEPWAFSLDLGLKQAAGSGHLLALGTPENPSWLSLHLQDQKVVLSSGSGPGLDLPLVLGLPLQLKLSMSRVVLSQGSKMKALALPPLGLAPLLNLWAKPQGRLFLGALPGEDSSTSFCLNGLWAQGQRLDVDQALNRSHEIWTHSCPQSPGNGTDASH

[14] = test system: Rattus norvegicus; assay: Tested in vivo for the biodistribution in rat uterus after 3 hours following an intravenous dose of 120 microCi of drug in 10%ethanol saline; type: ADME, organism-based; how it was run: as §2
[15] = test system: Rattus norvegicus; assay: Tested in vivo for the biodistribution in rat uterus/blood at 1 hour after intravenous dose of 120 microCi of drug in 10%ethanol saline; type: ADME, organism-based; how it was run: as §1
[16] = test system: Rattus norvegicus; assay: Tested in vivo for the biodistribution in rat liver after 3 hours following an intravenous dose of 120 microCi of drug in 10%ethanol saline; type: ADME, organism-based; how it was run: as §2
[17] = test system: Rattus norvegicus; assay: Tested in vivo for the biodistribution in blood of female rat at 1 hour after intravenous dose of 120 microCi of drug in 10%ethanol saline; type: ADME, organism-based; how it was run: as §3
[18] = biological target: T1, Estrogen receptor (Rattus norvegicus); remark: listed apart in the source
[19] = test system: Rattus norvegicus; assay: Tested in vivo for the biodistribution in rat uterus/blood at 1 hour after intravenous dose of 120 microCi of the drug and 15 ug of estradiol; type: ADME, organism-based; how it was run: as §1
[20] = test system: Rattus norvegicus; assay: Tested in vivo for the biodistribution in blood of female rat at 1 hour after intravenous dose of 120 microCi of the drug and 15 u g of estradiol; type: ADME, organism-based
[21] = test system: Rattus norvegicus; assay: Tested in vivo for the biodistribution in rat kidney at 1 hour after intravenous dose of 120 microCi of drug in 10%ethanol saline; type: ADME, organism-based; how it was run: as §3
[22] = test system: Rattus norvegicus; assay: Tested in vivo for the biodistribution in rat ovaries after 3 hours following an intravenous dose of 120 microCi of drug in 10%ethanol saline; type: ADME, organism-based, Female gonad; how it was run: as §2
[23] = test system: Rattus norvegicus; assay: Tested in vivo for the biodistribution in rat ovaries at 1 hour after intravenous dose of 120 microCi of the drug and 15 ug of estradiol; type: ADME, organism-based, Female gonad; how it was run: as §2
[24] = test system: Rattus norvegicus; assay: Tested in vivo for the biodistribution in rat liver at 1 hour after intravenous dose of 120 microCi of drug in 10%ethanol saline; type: ADME, organism-based; how it was run: as §2
[25] = test system: Rattus norvegicus; assay: Tested in vivo for the biodistribution in rat kidney after 3 hours following an intravenous dose of 120 microCi of drug in 10%ethanol saline; type: ADME, organism-based; how it was run: as §3
[26] = test system: Rattus norvegicus; assay: Tested in vivo for the biodistribution in rat uterus/muscle after 3 hours following an intravenous dose of 120 microCi of drug in 10%ethanol saline; type: ADME, organism-based, Muscle tissue; how it was run: as §1
[27] = test system: Rattus norvegicus; assay: Tested in vivo for the biodistribution in rat bone at 1 hour after intravenous dose of 120 microCi of drug in 10%ethanol saline; type: ADME, organism-based, Bone element; how it was run: as §3
[28] = test system: Rattus norvegicus; assay: Tested in vivo for the biodistribution in rat bone after 3 hours following an intravenous dose of 120 microCi of drug in 10%ethanol saline; type: ADME, organism-based, Bone element; how it was run: as §3
[29] = test system: Rattus norvegicus; assay: Tested in vivo for the biodistribution in rat bone at 1 hour after intravenous dose of 120 microCi of the drug and 15 ug of estradiol; type: ADME, organism-based, Bone element
[30] = test system: Rattus norvegicus; assay: Tested in vivo for the biodistribution in rat fat at 1 hour after intravenous dose of 120 microCi of drug in 10%ethanol saline; type: ADME, organism-based, Adipose tissue; how it was run: as §3
[31] = test system: Rattus norvegicus; assay: Tested in vivo for the biodistribution in rat fat after 3 hours following an intravenous dose of 120 microCi of drug in 10%ethanol saline; type: ADME, organism-based, Adipose tissue; how it was run: as §3
[32] = biological target: T3, Alpha-fetoprotein (Rattus norvegicus) (UniProt P02773); assay: Relative binding affinity for Alphafetoprotein
T3 sequence (whole entry): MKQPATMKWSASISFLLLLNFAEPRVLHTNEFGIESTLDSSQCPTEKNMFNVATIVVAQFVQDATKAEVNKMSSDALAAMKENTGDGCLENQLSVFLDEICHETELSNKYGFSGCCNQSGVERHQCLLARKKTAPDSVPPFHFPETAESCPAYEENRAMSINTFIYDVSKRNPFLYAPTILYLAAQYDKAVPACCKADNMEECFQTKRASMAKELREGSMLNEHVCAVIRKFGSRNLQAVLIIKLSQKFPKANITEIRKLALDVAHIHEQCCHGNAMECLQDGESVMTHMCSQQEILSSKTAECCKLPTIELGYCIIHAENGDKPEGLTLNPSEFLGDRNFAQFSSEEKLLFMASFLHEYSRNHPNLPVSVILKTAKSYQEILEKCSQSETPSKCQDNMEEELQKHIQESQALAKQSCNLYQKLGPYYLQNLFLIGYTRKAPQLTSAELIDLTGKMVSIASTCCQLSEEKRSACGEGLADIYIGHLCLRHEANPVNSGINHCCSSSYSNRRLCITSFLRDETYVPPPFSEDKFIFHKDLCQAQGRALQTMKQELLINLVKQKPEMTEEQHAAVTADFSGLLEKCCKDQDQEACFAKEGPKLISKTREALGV

[33] = test system: Rattus norvegicus; assay: Tested in vivo for the biodistribution in rat muscle after 3 hours following an intravenous dose of 120 microCi of drug in 10%ethanol saline; type: ADME, organism-based, Muscle tissue; how it was run: as §2
[34] = test system: Rattus norvegicus; assay: Tested in vivo for the biodistribution in rat kidney at 1 hour after intravenous dose of 120 microCi of the drug and 15 u g of estradiol; type: ADME, organism-based
[35] = test system: Rattus norvegicus; assay: Tested in vivo for the biodistribution in rat fat at 1 hour after intravenous dose of 120 microCi of the drug and 15 micro g of estradiol; type: ADME, organism-based, Adipose tissue

Injected [1]: 2.685%
Injected [2]: 0.466%
Injected [3]: 3.771%
Injected [4]: 1.257%
Injected [5]: 2.273%
Injected (dose/g) [6]: 0.402%
Injected [7]: 15.22%
Injected (dose/g) [8]: 1.91%
Injected [9]: 4.994%
logP [10]: 2.81
Injected [11]: 0.534%
BSI [12]: 19
relative binding affinity (RBA) [13]: 8.9
Injected [14]: 1.176%
Injected (dose/g) [15]: 5.631%
Injected (dose/g) [16]: 1.483%
Injected [17]: 0.949%
NSB [18]: 0.63
Injected [19]: 0.857%
Injected [20]: 1.486%
Injected [21]: 2.051%
Injected [22]: 0.615%
Injected (dose/g) [23]: 1.189%
Injected (dose/g) [24]: 2.957%
Injected [25]: 0.821%
Injected [26]: 9.05%
Injected (dose/g) [27]: 1.008%
Injected (dose/g) [28]: 1.201%
Injected [29]: 1.216%
Injected [30]: 0.31%
Injected [31]: 0.131%
relative binding affinity (RBA) [32]: 20
Injected (dose/g) [33]: 0.151%
Injected (dose/g) [34]: 3.388%
Injected (dose/g) [35]: 0.391%
SMILES: C[C@]12CC[C@@H]3c4ccc(O)cc4CC[C@H]3[C@@H]1C[C@H](F)[C@@H]2O
